Only some compounds are listed: those with a hit (about 1.4% of all), similar ones and a draw of the others.
GSTO1 inh: blocks human GSTO1 in RBBP9 counter-screen; actives 1.1% (n = 300,000); inhibition, % at 5.96 µM; recombinant GSTO1, activity-based probe fluorescence polarization;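 active means inhibition above the campaign mean inhibition plus 3 SD, cut at about 35% in these data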
Target sequence (P78417 whole entry, looked up): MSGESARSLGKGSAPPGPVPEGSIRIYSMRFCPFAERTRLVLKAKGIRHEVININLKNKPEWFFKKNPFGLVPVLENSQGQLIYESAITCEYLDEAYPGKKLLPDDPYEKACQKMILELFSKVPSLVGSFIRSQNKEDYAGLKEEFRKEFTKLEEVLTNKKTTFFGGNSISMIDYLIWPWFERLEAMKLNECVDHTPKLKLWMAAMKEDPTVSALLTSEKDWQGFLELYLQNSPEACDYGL
Fh CTSL1 inh: cathepsin L1 inhibition, PFM18AAP counter-screen | recombinant F. hepatica cathepsin L1, Z-Leu-Arg-MCA fluorescence | inhibition, % at 5.96 µM | actives 0.49% (n = 300,000) | AID 1906;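 active means inhibition above the mean of all tested compounds plus 3 SD, set per screening campaign, cut at about 17% in these data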
PAD4 inh: PAD4 (human) enzyme inhibition; Q9UM07; recombinant PAD4, RCA probe fluorescence polarization; inhibition, % at 6.36 µM; actives 0.41% (n = 330,000); AID 485272;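 active means percent inhibition above a cutoff equal to the mean of all tested compounds plus 3 SD, cut at about 15% in these data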
TDP2 inh: blocks human TDP2 phosphodiesterase activity. recombinant TDP2, T5PNP hydrolysis, p-nitrophenol absorbance 415 nm. O95551. actives 0.34% (n = 370,000). inhibition, % at 12.8 µM. AID 720702;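 active means inhibition above the mean of all tested compounds plus 3 SD, set per campaign, cut at about 25% in these data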
Target sequence (O95551 whole entry, looked up): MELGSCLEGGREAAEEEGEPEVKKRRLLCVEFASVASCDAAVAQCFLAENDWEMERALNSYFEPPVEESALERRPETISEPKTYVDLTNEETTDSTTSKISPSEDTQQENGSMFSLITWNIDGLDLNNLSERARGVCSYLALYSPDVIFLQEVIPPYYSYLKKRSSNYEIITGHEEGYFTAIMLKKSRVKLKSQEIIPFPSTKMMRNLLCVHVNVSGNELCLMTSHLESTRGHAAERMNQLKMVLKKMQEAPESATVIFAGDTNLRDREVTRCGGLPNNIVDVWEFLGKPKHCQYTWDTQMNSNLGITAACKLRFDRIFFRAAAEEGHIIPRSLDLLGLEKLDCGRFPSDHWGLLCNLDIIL
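System – recombinant human TDP2 · Quantity – TDP2 enzyme at 120 nM final · Doses – single concentration, 12.8 µM nominal, with 1% DMSO · Incubation – 2 h at 37 °C · Measured by – epi absorbance of p-nitrophenol freed from T5PNP by hydrolysis · Read-out – % inhibition relative to enzyme-containing and enzyme-free wells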
Of the large screens only hits and unclear results are named; the others gave an inactive call; ! = not confirmed by another sample.

Cc1ccc2c(c1)Oc1ccc(NC(=O)CCl)cc1C(=O)N2	GSTO1 inh 92, Fh CTSL1 inh 52
O=C(NC1CCCC1)C(c1ccc(Cl)cc1)N(Cc1ccc(F)cc1)C(=O)CCl (stereo unspecified)	Fh CTSL1 inh 36 (no result: TDP2 inh)
Cn1c(SC/C=C/c2ccccc2)nnc1-c1cccnc1	none (no result: GSTO1 inh, Fh CTSL1 inh, PAD4 inh)
CN(C)C(CNC(=O)C1CCCN(C(=O)c2ccc(Cl)cc2)C1)c1ccco1 (stereo unspecified)	Fh CTSL1 inh 18
CCOC(=O)c1csc(NC(=O)C2CCCN(S(=O)(=O)c3cc(OC)ccc3OC)C2)n1 (stereo unspecified)	none (no result: GSTO1 inh, Fh CTSL1 inh, PAD4 inh)
CCOC(=O)C1(Cc2ccccc2)CCN(Cc2ccc(C)cc2)CC1	none (no result: GSTO1 inh, Fh CTSL1 inh, PAD4 inh)
CCOC(=O)C1Nc2ccc(C(=O)O)cc2C2C=CCC12 (stereo unspecified)	none
O=C(COc1ccc(Cl)cc1)NCCCNC(=O)c1cccnc1	Fh CTSL1 inh 17
Cc1cc(=O)n2c3c(c4c(cc13)c(CN(C)C)cc(=O)n4C)OC2	TDP2 inh 86 (no result: GSTO1 inh, Fh CTSL1 inh, PAD4 inh)
C/C(=N\N=C(/N)SC1CC(=O)N(c2ccccc2)C1=O)c1cccs1 (stereo unspecified)	none
CCOc1ccc(CCNC(=O)c2cc3sccc3n2CC)cc1OC	none (no result: GSTO1 inh, Fh CTSL1 inh, PAD4 inh)
NC(=N\N=Cc1ccccc1)/C(N)=N/N=Cc1ccccc1	none (no result: GSTO1 inh, Fh CTSL1 inh, PAD4 inh)
CCCn1c(=N)n(CC(=O)c2ccc([N+](=O)[O-])cc2)c2ccccc21	Fh CTSL1 inh 18
COc1nc(OC)nc(N2CCC(C(=O)N(C)Cc3ccco3)CC2)n1	none (no result: GSTO1 inh, Fh CTSL1 inh, PAD4 inh)
O=C(c1cccs1)c1no[n+]([O-])c1C(=O)c1cccs1	none (no result: TDP2 inh)
Cc1nc2ccc(NC(=O)N3CCCCC3)cc2nc1C	none
COCCNC(=O)/C(C#N)=C/C=C/c1ccccc1[N+](=O)[O-]	GSTO1 inh 43.8
N/C(CCS(=O)(=O)c1ccc(Cl)cc1)=N\OC(=O)c1ccc(Cl)cc1	Fh CTSL1 inh 17.4
Oc1oc(-c2ccc(Br)cc2)nc1/C=N/c1ccccn1	Fh CTSL1 inh 22.7
Cc1nn(Cc2ccc(Cl)cc2Cl)c(C)c1NC(=O)c1ccc(COc2cc(Cl)ccc2Cl)o1	none
Cc1cccc(C)c1N1C(=O)[C@@H]2C(c3ccccc3Cl)=NO[C@@H]2C1=O	none
Brc1cc2c(cc1-c1nc3ccccc3s1)OCO2	none
[O-]/C(=C(\C(=S)Nc1cccc2ccccc12)[n+]1ccccc1)c1cccs1	GSTO1 inh 37
CCOc1ccc(CCNC(=O)C2CCCCC2)cc1OCC	none (no result: GSTO1 inh, Fh CTSL1 inh, PAD4 inh)
CN(C)C(=O)CSc1nnc2sc3ccccc3n12	none
O=C1C[C@@H](C(=O)Nc2ccc(Cl)cc2)[C@@H](c2ccccc2)O1	none (no result: GSTO1 inh, Fh CTSL1 inh, PAD4 inh)
COc1ccc(C(=O)C(=NN)c2ccccc2)cc1	none (no result: GSTO1 inh, Fh CTSL1 inh, PAD4 inh)
COc1ccc(-n2nc3c(N4CCC(C(=O)N5CCCCCC5)CC4)nnc(C)c3c2C)cc1	Fh CTSL1 inh 28
O=C(Nc1c(-c2ccc(C(F)(F)F)cc2)nc2ncccn12)C1CC1	none (no result: GSTO1 inh, Fh CTSL1 inh, PAD4 inh)
O=C(O)CCC1c2cc3c4cc2OC2Oc5cc6c(cc51)C(CCC(=O)O)c1cc5c7cc1OC(O6)c1cc6cc(c1)Oc1cc(cc(C(=O)O)c1)Oc1cc8cc(c1)C(Oc1cc(c(cc1C5CCC(=O)O)C3CCC(=O)O)OC(O4)c1cc(cc(c1)Oc1cc(cc(C(=O)O)c1)O8)Oc1cc(cc(C(=O)O)c1)Oc1cc(cc2c1)Oc1cc(cc(C(=O)O)c1)O6)O7 (stereo unspecified)	Fh CTSL1 inh 22 (no result: TDP2 inh)
CC(c1c[nH]c2ccccc12)c1c[nH]c2ccc(Br)cc12 (stereo unspecified)	none (no result: GSTO1 inh, Fh CTSL1 inh, PAD4 inh)
CN1CCN(CC(=O)n2c3c(c4ccccc42)CCCC3)CC1	TDP2 inh 29
C/C(=N\NC(N)=S)C1(C)CC2(CC(C)(C)OC2=O)C(=O)O1 (stereo unspecified)	Fh CTSL1 inh 19
CCOC(=O)c1c(S(=O)(=O)NCC2CCN(Cc3cccc(F)c3)CC2)c(C)n(C)c1C	Fh CTSL1 inh 44
COc1cc(/C=N/NC(N)=S)ccc1OC(=O)c1ccc(C)cc1	Fh CTSL1 inh 66
CC(C)C[C@H](NC(=O)N1CC(=O)Nc2ccccc21)C(=O)N[C@@H](Cc1c[nH]c2ccccc12)C(=O)O	Fh CTSL1 inh 22
CC(C)C[C@H]1COc2cccc(F)c2S(=O)(=O)N1Cc1cn(Cc2ccc(F)cc2)nn1	none (no result: GSTO1 inh, Fh CTSL1 inh, PAD4 inh)
CCSc1nnc([C@H](Cc2ccccc2)NC(=O)OC(C)(C)C)o1	none
Cc1[nH]c2ccccc2c1SCC(=O)NC1CCCCC1	Fh CTSL1 inh 23.3
C[C@H]1[C@@H](OC(=O)NCc2ccc(C(F)(F)F)cc2)CC[C@@]23CCCN2C(=O)CCC[C@@H]13	none (no result: GSTO1 inh, Fh CTSL1 inh, PAD4 inh)
Cc1ccc(N(CC(=O)N2CCN(C3CCCCC3)CC2)S(=O)(=O)c2cccnc2)cc1	Fh CTSL1 inh 18
CNC(=O)C1(C(F)(F)F)C/C(=C\CCO)CCCO1 (stereo unspecified)	Fh CTSL1 inh 18
CC1CCCCC1NC(=O)NC(=O)CCl (stereo unspecified)	GSTO1 inh 94
CCc1ccc(-c2cn(-c3nc(C)cc(C)n3)c(=N)o2)cc1	Fh CTSL1 inh 61
CC(=O)N1c2ccc(S(=O)(=O)N3CCCC3C(=O)Nc3ccc(C)cc3)cc2CC1C (stereo unspecified)	Fh CTSL1 inh 19
CCOC(=O)Cc1nnc(NC(=O)CSc2nnc3c4ccccc4n(C)c3n2)s1	GSTO1 inh 35.2
CCN(CC)c1ccc(/C=C(\C#N)C(=O)NCc2ccco2)cc1	Fh CTSL1 inh 23.1
NC(=S)N/N=C/c1ccc(Br)o1	Fh CTSL1 inh 17
CN(Cc1ccccc1)S(=O)(=O)c1cccc(C(=O)OCc2ccc(C(F)(F)F)cc2)c1	none (no result: GSTO1 inh, Fh CTSL1 inh, PAD4 inh)
Cc1cc(C)cc(NC(=O)CSc2nnc(CN3CCOCC3)n2C)c1	none
COC1=C(Br)C(=O)c2ncccc2C1=O	TDP2 inh 94 (no result: GSTO1 inh, Fh CTSL1 inh, PAD4 inh)
CN=c1scc(-c2ccccc2F)n1/N=C/c1ccc(O)c(O)c1O	none (no result: GSTO1 inh, Fh CTSL1 inh, PAD4 inh)
NC(=S)N/N=C/c1c[nH]c2ccc(OCc3ccccc3)cc12	Fh CTSL1 inh 55 (no result: TDP2 inh)
CN(C(=O)c1cc2c(=O)n3ccccc3nc2n1C)C1CCCCC1	Fh CTSL1 inh 18
O=c1c2ccc(F)cc2nc2sc(Nc3ccc4c(c3)CCC4)nn12	none (no result: GSTO1 inh, Fh CTSL1 inh, PAD4 inh)
O=C(O)CNC(=S)NCc1ccccc1	none
CCNC(=O)C1CCCN1C(=O)C(CCCN=C(N)N)NC(=O)C(CC(C)C)NC(=O)C(Cc1cn(Cc2ccccc2)cn1)NC(=O)C(Cc1ccc(O)cc1)NC(=O)C(CO)NC(=O)C(Cc1c[nH]c2ccccc12)NC(=O)C(Cc1cnc[nH]1)NC(=O)C1CCC(=O)N1 (stereo unspecified)	Fh CTSL1 inh 40 (no result: TDP2 inh)
Cc1[nH][nH]c(=O)c1C(c1ccc(-c2ccc(Cl)c(Cl)c2)o1)c1c(C)[nH][nH]c1=O	GSTO1 inh 35, TDP2 inh 64
COc1ccc(C2CC(c3ccccc3)=NN2C(=O)COC(=O)CNC(=O)c2ccccc2)cc1 (stereo unspecified)	Fh CTSL1 inh 31
C#CCCN([C@H](C(=O)OC)C(C)CC)S(=O)(=O)c1ccccc1Br (stereo partly specified)	none (no result: GSTO1 inh, Fh CTSL1 inh, PAD4 inh)

Assay outcomes: PubChem BioAssay, The Scripps Research Institute Molecular Screening Center
